Source: the array DNA melting data of Ke et al. (doi:10.1101/2024.01.08.574731)

Legend:
[1] = melting temperature; fluorescence melt of hairpins on a sequencing array, two-state fit, raised by 9.35 °C to match UV melts; conditions: sodium 0.088 M
Method in brief: (§1)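 Melting temperature and folding enthalpy were derived from bootstrapped two-state fits. The fitted temperatures were raised by 9.35 °C to agree with UV melts, and four replicates were combined by inverse variance. The underlying data were Cy3 fluorescence images of library hairpins, with annealed Cy3 and quencher oligos, on a sequenced MiSeq flow cell in 50 mM Na-HEPES pH 8.0, 25 mM NaCl, taken in 2.5 °C steps up to 60 °C, normalised to pre-quench Cy3 and to control constructs.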

[2] = folding enthalpy; higher = less favourable; fluorescence melt of hairpins on a sequencing array, two-state fit; conditions: sodium 0.088 M
Method in brief: as §1

Sequence | Tm [1] | folding enthalpy [2]
CGGGCGGAAACGCTACCG ((((((....)))..))) | 45.8 °C | -24.3 kcal/mol
CGGGCGGAAACGCTCCCG ((((((....)))..))) | 48.1 °C | -14.7 kcal/mol
CGGGCGGAAACGCTCCG ((((((....))).))) | 54.2 °C | -26.4 kcal/mol
CGGGTCGGAAACGATCCG (((.(((....))).))) | 58 °C | -45.1 kcal/mol
CGGTAACGGAAACGTCCG (((..(((....)))))) | 37.9 °C | -24.6 kcal/mol
CGGTACGGAAACGTTCCG (((.(((....))).))) | 49.8 °C | -32.4 kcal/mol
CGGTCCCGGAAACGGCCG (((..(((....)))))) | 41.3 °C | -21.1 kcal/mol
CGGTCCGGAAACGGTCCG (((.(((....))).))) | 55.6 °C | -40.5 kcal/mol
CGGTCGGAAACGACGCCG ((((((....)))..))) | 36.7 °C | -11.7 kcal/mol
CGGTCGGAAACGAGACCG ((((((....)))..))) | 49.9 °C | -38.6 kcal/mol
CGGTCGGAAACGATTCCG ((((((....)))..))) | 43.9 °C | -19.8 kcal/mol
CGGTGCGGAAACGCTCCG (((.(((....))).))) | 62 °C | -34.8 kcal/mol
CGGTTCGGAAACGATCCG (((.(((....))).))) | 51 °C | -36 kcal/mol
CGGTTGCGGAAACGCCCG (((..(((....)))))) | 46.5 °C | -22.3 kcal/mol
CGGTTTCGGAAACGACCG (((..(((....)))))) | 38 °C | -17.1 kcal/mol
CGTAACGGAAACGTGACG (((.(((....))).))) | 49.6 °C | -47 kcal/mol
CGTAATCGGAAACGAACG (((..(((....)))))) | 20.9 °C | -7.75 kcal/mol
CGTACGGAAACGTAACG ((((((....))).))) | 45.3 °C | -28.7 kcal/mol
CGTACGGAAACGTCAACG ((((((....)))..))) | 32.2 °C | -13.5 kcal/mol
CGTACGGAAACGTTTACG ((((((....)))..))) | 37.3 °C | -16 kcal/mol
CGTAGCGGAAACGCCACG (((.(((....))).))) | 46.9 °C | -32 kcal/mol
CGTATGAAAATACG (((((....))))) | 47.4 °C | -24.1 kcal/mol
CGTCACCGGAAACGGACG (((..(((....)))))) | 36.4 °C | -21.6 kcal/mol

Sequence | Tm [1] | folding enthalpy [2]
CGTCCACGGAAACGTACG (((..(((....)))))) | 28.5 °C | -15.7 kcal/mol
CGTCCGGAAACGGATACG ((((((....)))..))) | 40 °C | -18.1 kcal/mol
CGTCCGGAAACGGGCACG ((((((....)))..))) | 38.9 °C | -12.4 kcal/mol
CGTCCGGAAACGGGTACG ((((((....)))..))) | 42.4 °C | -25 kcal/mol
CGTCCGGAAACGGTAACG ((((((....)))..))) | 37.8 °C | -25.1 kcal/mol
CGTCGACGGAAACGTACG (((..(((....)))))) | 38.1 °C | -20.2 kcal/mol
CGTGCGGAAACGCCACG ((((((....))).))) | 53.8 °C | -25.4 kcal/mol
CGTGCGGAAACGCCTACG ((((((....)))..))) | 39.1 °C | -15.3 kcal/mol
CGTGCGGAAACGCTTACG ((((((....)))..))) | 38.4 °C | -22.6 kcal/mol
CGTGGACGGAAACGTACG (((..(((....)))))) | 36.6 °C | -20.3 kcal/mol
CGTGGCGGAAACGCACG (((.(((....)))))) | 53.7 °C | -26.5 kcal/mol
CGTGTCGGAAACGAAACG (((.(((....))).))) | 47.1 °C | -35.6 kcal/mol
CGTGTCGGAAACGAACG (((.(((....)))))) | 37.7 °C | -24.3 kcal/mol
CGTGTTCGGAAACGAACG (((..(((....)))))) | 42.1 °C | -8.25 kcal/mol
CGTTAGCGGAAACGCACG (((..(((....)))))) | 39.8 °C | -18.1 kcal/mol
CGTTCACGGAAACGTACG (((..(((....)))))) | 39 °C | -15.2 kcal/mol
CGTTCGGAAACGAAAACG ((((((....)))..))) | 34.9 °C | -24.8 kcal/mol
CGTTCGGAAACGAAGACG ((((((....)))..))) | 34.9 °C | -26.2 kcal/mol
CGTTCGGAAACGACCACG ((((((....)))..))) | 27.3 °C | -8.89 kcal/mol
CGTTCGGAAACGAGAACG ((((((....)))..))) | 41.2 °C | -27.9 kcal/mol
CGTTCGGAAACGAGGACG ((((((....)))..))) | 34.7 °C | -14.1 kcal/mol
CGTTGCGGAAACGCGACG (((.(((....))).))) | 67.4 °C | -30.5 kcal/mol
CGTTGGCGGAAACGCACG (((..(((....)))))) | 41.1 °C | -14.6 kcal/mol

Sequence | Tm [1] | folding enthalpy [2]
CGTTTCGGAAACGACACG (((.(((....))).))) | 44.8 °C | -29.6 kcal/mol
CGTTTGCGGAAACGCACG (((..(((....)))))) | 39.8 °C | -10.4 kcal/mol
CTAGCGAAAGCTAG (((((....))))) | 63.2 °C | -19 kcal/mol
CTCGAGAAATCGAG (((((....))))) | 47.9 °C | -21.2 kcal/mol
CTCGTGAAAACGAG (((((....))))) | 53.5 °C | -21.4 kcal/mol
CTCTGGAAACAGAG (((((....))))) | 46.4 °C | -19.9 kcal/mol
CTCTTGAAAAAGAG (((((....))))) | 36.2 °C | -10.4 kcal/mol
CTGAAGAAATTCAG (((((....))))) | 33.4 °C | -12.5 kcal/mol
CTGACGAAAGTCAG (((((....))))) | 65 °C | -29 kcal/mol
CTGGTGAAAACCAG (((((....))))) | 52.8 °C | -20.3 kcal/mol
CTGTAGAAATACAG (((((....))))) | 39.4 °C | -14.5 kcal/mol
CTTGTGAAAACAAG (((((....))))) | 45.2 °C | -23.1 kcal/mol
GAAAAAGAAATTTTTC ((((((....)))))) | 28.1 °C | -14.6 kcal/mol
GAAAACCGAAAGGTGTTC (((.(((....))).))) | 44.9 °C | -19.9 kcal/mol
GAAAACCGAAAGGTTTC (((.(((....)))))) | 44.2 °C | -15.9 kcal/mol
GAAAACGAAAGTTTGTTC ((((((....)))..))) | 28.4 °C | -13.5 kcal/mol
GAAAACGGAAACGCTTTC ((((.((....)).)))) | 34.8 °C | -32.4 kcal/mol
GAAAAGCGAAAGCTGTTC (((.(((....))).))) | 44.9 °C | -18 kcal/mol
GAAAAGGGAAACCCTTTC ((((.((....)).)))) | 32.6 °C | -17 kcal/mol
GAAAATACGAAAGTATTC (((..(((....)))))) | 27.7 °C | -13.7 kcal/mol
GAAACACGAAAGTGATTC (((.(((....))).))) | 45.5 °C | -29.6 kcal/mol
GAAACAGGAAACTGCTTC (((.(((....))).))) | 31.6 °C | -21.9 kcal/mol
GAAACCCGAAAGGGTTC (((.(((....)))))) | 51.5 °C | -10.2 kcal/mol

Sequence | Tm [1] | folding enthalpy [2]
GAAACCGAAAGGTCTTTC ((((((....)))..))) | 32.3 °C | -14 kcal/mol
GAAACCGAAAGGTGATTC ((((((....)))..))) | 41.6 °C | -22.4 kcal/mol
GAAACCGAAAGGTTGTTC ((((((....)))..))) | 36.8 °C | -13.7 kcal/mol
GAAACCGAAAGGTTTC ((((((....)))))) | 67.1 °C | -29.4 kcal/mol
GAAACCGGAAACGGCTTC (((.(((....))).))) | 42 °C | -23.6 kcal/mol
GAAACGAAAGTTTC (((((....))))) | 53.4 °C | -29.1 kcal/mol
GAAACTGGAAACAGTCTC ((.((((....)))).)) | 28 °C | -15.5 kcal/mol
GAAAGAGAAATCTTTC ((((((....)))))) | 36.8 °C | -18.2 kcal/mol
GAAAGAGGAAACTCTTTC (((((((....))))))) | 51.2 °C | -37.8 kcal/mol
GAAAGCCGAAAGGCGTTC (((.(((....))).))) | 52.3 °C | -12.3 kcal/mol
GAAAGCGAAAGCTCCTTC ((((((....)))..))) | 31.4 °C | -10.2 kcal/mol
GAAAGCGAAAGCTCGTTC ((((((....)))..))) | 25.9 °C | -9.57 kcal/mol
GAAAGCGAAAGCTCTTC ((((((....))).))) | 44.3 °C | -17.9 kcal/mol
GAAAGCGAAAGCTGGTTC ((((((....)))..))) | 29.3 °C | -9.59 kcal/mol
GAAAGCGGAAACGCTTCC (.(((((....))))).) | 41.4 °C | -12.3 kcal/mol
GAAAGCGGAAACGCTTTC (((((((....))))))) | 65.5 °C | -41 kcal/mol
GAAAGGACGAAAGTCTTC (((..(((....)))))) | 24.9 °C | -11.8 kcal/mol
GAAAGGCGAAAGCCTTC (((.(((....)))))) | 49.6 °C | -10.4 kcal/mol
GAAATCGGAAACGATTTC (((((((....))))))) | 59.5 °C | -42.9 kcal/mol
GAAATGGGAAACCATTCC (.(((((....))))).) | 31 °C | -14.8 kcal/mol
GAAATTGGAAACGATTTC (((((.(....).))))) | 37.6 °C | -30.1 kcal/mol
GAACAAGGAAACTTGCTC ((.((((....)))).)) | 29.4 °C | -19.4 kcal/mol
GAACACCCGAAAGGGTTC (((..(((....)))))) | 30.7 °C | -8.81 kcal/mol
